# Screening data (PubChem)
# Apaf-1 inh: blocks human Apaf-1 apoptosome activity | reconstituted apoptosome caspase-3 activity, DEVD-Rh110 fluorescence | 0.71% of 330,000 active | inhibition, % at 20 µM; active = inhibition of at least 40% at 20 µM;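 also: plate controls were DMSO wells for no effect and DEVD-CHO caspase inhibitor wells for full effect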
#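 Medium: Hepes buffer, pH 7.5 / System: biochemical Apaf-1 apoptosome reconstitution / Measured by: Rh110 fluorescence, excitation 480 nm, emission 540 nm / Times: compound with Apaf-1, dATP, procaspase-3 30 min, then 50 min reaction, room temperature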
# UBC13 inh: inhibitors of human UBC13 polyubiquitin chain formation | AID 485273 | P61088 | inhibition, % at 20 µM | 0.47% of 330,000 active | TR-FRET; in the data active = inhibition above about 45%, passing the limit was not always enough
# CHOP UPR activ: apoptotic UPR (CHOP) activation. CHO-CHOP luciferase reporter, luminescence; percent of tunicamycin response over DMSO baseline. activation, % at 10 µM. 0.34% of 330,000 active;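 active = at 10 µM dose, activation of 40% or more, normalized to positive control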;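 also: 100% = tunicamycin at 10 µg/mL and 0% = DMSO alone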
#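 Assay system: CHO cells with stable CHOP pathway luciferase reporter; Buffer or medium: F12 plus 10% serum; Times: 16-18 h cell attachment, then 6 h compound exposure, 37 °C; Signal: luciferase luminescence; Read-out basis: percent activation relative to tunicamycin control; Control set: tunicamycin high control, DMSO low control.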
# UPR XBP1 act: activators of adaptive arm of unfolded protein response (XBP1) | activation, % at 20 µM | 0.33% of 330,000 active | CHO-XBP1 luciferase reporter, IRE1-XBP1 UPR activation, luminescence; percent of tunicamycin response, DMSO as zero;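 active = versus positive control, 20 µM dose yields 30% or more activation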;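 also: 100% = tunicamycin at 10 µg/mL and 0% = DMSO only wells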
#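 Material: CHO-XBP1 cells stably carrying IRE1-XBP1-driven luciferase reporter | Medium: F12 with 10% serum | Compound dosing: 20 µM single concentration, DMSO 1% | Incubation: Overnight seeding at 37 °C, 6 h compound treatment at 37 °C | Detection: Steady-Glo luminescence read | Read-out basis: % activation of reporter signal versus tunicamycin and DMSO controls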
# Mdm2-MdmX inh: inhibitors of human Mdm2/MdmX interaction | O15151+Q00987 | AID 485346 | inhibition, % at 8 µM | 3% of 330,000 active | SaOS-2 split-luciferase Mdm2/MdmX complementation, luminescence;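 active = inhibition of at least 50% at 8 µM in the primary screen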
# Target sequence (O15151 whole entry, looked up): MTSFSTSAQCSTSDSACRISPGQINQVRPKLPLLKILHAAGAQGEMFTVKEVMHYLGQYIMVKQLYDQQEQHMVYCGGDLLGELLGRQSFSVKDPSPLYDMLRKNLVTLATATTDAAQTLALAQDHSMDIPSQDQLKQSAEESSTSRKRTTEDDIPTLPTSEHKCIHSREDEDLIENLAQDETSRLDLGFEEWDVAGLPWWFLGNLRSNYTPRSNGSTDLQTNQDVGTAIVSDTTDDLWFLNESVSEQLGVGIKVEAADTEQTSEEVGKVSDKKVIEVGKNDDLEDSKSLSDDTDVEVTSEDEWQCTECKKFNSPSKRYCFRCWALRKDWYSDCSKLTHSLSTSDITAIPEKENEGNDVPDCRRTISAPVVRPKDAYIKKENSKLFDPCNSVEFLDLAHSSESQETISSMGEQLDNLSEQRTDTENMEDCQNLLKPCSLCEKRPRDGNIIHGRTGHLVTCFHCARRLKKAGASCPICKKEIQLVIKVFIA
# Target sequence (Q00987 whole entry, looked up): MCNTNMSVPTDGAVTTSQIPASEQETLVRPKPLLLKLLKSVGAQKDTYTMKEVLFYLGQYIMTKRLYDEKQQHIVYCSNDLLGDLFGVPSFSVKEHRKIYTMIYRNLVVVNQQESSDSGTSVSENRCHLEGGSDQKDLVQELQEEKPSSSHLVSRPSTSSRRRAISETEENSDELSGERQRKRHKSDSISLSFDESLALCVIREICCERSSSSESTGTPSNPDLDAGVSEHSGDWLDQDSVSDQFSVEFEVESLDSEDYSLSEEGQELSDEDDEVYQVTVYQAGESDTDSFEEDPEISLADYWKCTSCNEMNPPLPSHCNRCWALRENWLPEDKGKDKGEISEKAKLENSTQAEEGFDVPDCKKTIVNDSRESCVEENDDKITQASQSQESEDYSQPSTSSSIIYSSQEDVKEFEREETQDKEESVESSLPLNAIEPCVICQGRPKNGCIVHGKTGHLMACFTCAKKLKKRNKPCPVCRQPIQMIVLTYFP
# UPR XBP1 confirm: adaptive UPR (XBP1) activation, confirmed; 63% of 1,000 active; shares compounds with UPR XBP1 act; activation, % at 20 µM; CHO-XBP1 IRE1-XBP1 luciferase reporter, luminescence;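 active = reporter signal at least 30% of the positive control's activation in two or more of four replicate wells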;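 also: plate controls were DMSO negative control for no effect and tunicamycin 10 µg/mL positive control for full effect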
# Mdm2-MdmX conf: human Mdm2/MdmX binding inhibition, confirmed | inhibition, % at 8 µM | shares compounds with Mdm2-MdmX inh | AID 489028 | luminescent assay | 55% of 10,000 active; in the data active = inhibition above about 40%
# FLuc counter: inhibits full-length luciferase, flagging false Mdm2/MdmX hits. 77% of 6,200 active. inhibition, % at 8 µM. shares compounds with Mdm2-MdmX inh. SaOS-2 full-length luciferase counterscreen, luminescence. AID 504607;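 active = mean inhibition at 8 µM reaching about 37%, which flags the compound as non-specific, limit read from the data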;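 also: p53-null SaOS-2 cells with luciferase driven by a doxycycline-inducible promoter; compound on cells about two nights before reading with doxycycline added after day one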
# Numbers without * were called inactive; x = no result shown. Only some compounds are listed: those with a hit (about 4.1% of all), similar ones and a draw of the others.
SMILES,Apaf-1 inh,UBC13 inh,CHOP UPR activ,UPR XBP1 act,Mdm2-MdmX inh,UPR XBP1 confirm,Mdm2-MdmX conf,others
O=C(CSc1nc2ccccc2c(=O)n1-c1ccccc1)N1CCc2ccccc21,-3,0,2,36*,55*,42*,68*,FLuc counter=81*
C/C(=C\c1ccccc1F)C(=O)c1c(C)cc(C)[nH]c1=O,7,6,1,-1,13,x,x,
O=C(NCC1CC1)c1cccc2c1C(=O)c1ccc(-c3ccc(OC(F)(F)F)cc3)cc1S2(=O)=O,10,-24,20,41*,66*,42*,8,
Cc1cc(C)n2nc(C(=O)OCC(=O)c3ccccc3Cl)nc2n1,-14,6,3,1,0,x,x,
FC(F)(F)c1nc2ccccc2n2c(-c3ccc(Cl)cc3)nnc12,3,16,13,47*,96*,54*,96*,FLuc counter=41*
Cc1cccc(S(=O)(=O)C(C#N)c2nc3ccccc3nc2N2CCOCC2)c1 (stereo unspecified),8,-17,0,0,-31,x,x,
Cc1ccc(C(=O)N2N=C(c3ccc(Br)cc3)CC2c2ccccc2O)cc1 (stereo unspecified),23,1,5,40*,75*,41*,2,
O=S(=O)(c1cccc(NC(=S)Nc2ccc(Br)cc2Cl)c1)N1CCOCC1,7,-3,2,-4,6,x,x,
O=C(c1ccccc1)N1CCCCCC1,6,1,-2,-2,-16,x,x,
Cc1ccccc1S(=O)(=O)Cc1ccc(C(=O)N2CC(C)CC(C)C2)o1 (stereo unspecified),8,5,3,-5,-2,x,x,
CC(C)(C)c1cc(C(=O)NN)n(Cc2ccc(F)cc2)n1,-13,0,-2,0,7,x,x,
CC(C)CC(NC(=O)c1ccc(Cl)cc1)C(=O)OCC(=O)c1ccc2c(c1)NC(=O)CO2 (stereo unspecified),5,-3,37,49*,95*,99*,94*,FLuc counter=17
CCN(Cc1cc(=O)[nH]c2ccccc12)C(=O)c1ccc(C)cc1,-6,-3,0,0,-5,x,x,
Cc1cc(SCC(=O)c2ccc(O)c(O)c2)n2nc(C)c(-c3ccccc3)c2n1,-13,-8,29,101*,52*,58*,57*,FLuc counter=54*
C=CCOc1ccc(-c2nc3c(c(=O)[nH]c(=O)n3CCCC)n2C)cc1Br,10,4,4,39*,70*,26,-3,
O=C(c1ccccc1)N1CCN(Cc2c[nH]c3ccccc23)CC1,-3,10,1,1,-14,x,x,
CCOC(=O)/C(=C\Nc1ccccc1C(F)(F)F)Sc1ncc(C(F)(F)F)cc1Cl,8,-17,0,-2,-3,x,x,
COCCNC(=O)CSc1nc2cc(OC)c(OC)cc2c(=O)n1Cc1ccc(OC)cc1,4,-11,-2,-1,16,x,x,
CSc1cccc(CN2CCN(CCC(C)C)C(CCO)C2)c1 (stereo unspecified),-6,-2,1,0,11,x,x,
CN(C)CCCN(C(=O)c1cc(-c2cccs2)nc2ccccc12)c1nc2ccc(F)cc2s1,25,18,5,33*,100*,40*,57*,FLuc counter=68*
CCCCN1C2CCCC1CC(NC(=O)c1cccc(Cl)c1)C2 (stereo unspecified),-13,9,-2,-2,6,x,x,
CN(C)CC/C=C1\c2ccc(F)cc2Sc2cc(F)c(Cl)cc21,25,30,2,86*,55*,122*,33,
CCC1=CC(c2ccccc2)n2ncnc2N1 (stereo unspecified),-3,26,1,-2,23,x,x,
Cc1ccc(C)c(NC(=S)Nc2cccnc2)c1,4,-2,-1,-3,18,x,x,
CCCCCCCCCCn1ccc(=N)cc1,-3,19,18,35*,85*,24,90*,FLuc counter=51*
SMILES,Apaf-1 inh,UBC13 inh,CHOP UPR activ,UPR XBP1 act,Mdm2-MdmX inh,UPR XBP1 confirm,Mdm2-MdmX conf,others
N/C(=N\OC(=O)c1ccc(Cl)cc1)c1ccc(Cl)cc1,-9,-2,9,5,11,x,x,
CCCNC(=O)c1ccc2c(=O)c(O)c(-c3ccc(OC)cc3)[nH]c2c1,-9,5,3,63*,50*,56*,14,
COc1ccc(C2NCCc3c2[nH]c2ccccc32)cc1COc1ccc(F)cc1 (stereo unspecified),-6,47*,0,32*,69*,39*,37,
CCN(CC)c1ccc2cc(-c3nc4ccccc4[nH]3)c(=O)oc2c1,-16,-18,22,45*,67*,21,47*,FLuc counter=45*
CC(=O)Nc1ccc(C(=O)NC2CCSc3ccccc32)cc1 (stereo unspecified),1,-1,3,2,-10,x,x,
C/C(=N/Nc1cc(-c2ccccc2)nc(-c2ccccc2)n1)c1ccc(O)cc1,13,13,4,68*,56*,57*,19,
CC(C)c1nnc(NC(=O)CCS(=O)(=O)Cc2ccccc2)s1,-1,1,0,-3,15,x,x,
CC1(C)CC(NC(=O)C23CCC(C)(C2Br)C3(C)C)CC(C)(C)N1 (stereo unspecified),-26,5,0,1,23,x,x,
Cc1cc(C)n(-c2nc3ccccc3nc2Nc2ccc3c(c2)OCO3)n1,7,0,1,-1,4,x,x,
Cc1ccc(NC(=S)NNC(=S)Nc2cccc(C(F)(F)F)c2)cc1,7,-19,1,1,-8,x,x,
COC(=O)c1ccc(C)c(NS(=O)(=O)c2ccc(C)c([N+](=O)[O-])c2)c1,-1,-2,1,-3,-13,x,x,
O=C1OC(CC(=O)N(Cc2nnc(-c3ccccc3Cl)o2)C2CC2)c2ccccc21 (stereo unspecified),9,3,-1,0,14,x,x,
Cc1ccc(N=Cc2c(O)n(-c3ccc4c(c3)OCO4)c(=O)c3ccccc23)cc1,14,-13,8,35*,69*,27*,42*,FLuc counter=36*
Cc1ccnc(N/C=C(\C#N)c2nc(-c3cccc(Br)c3)cs2)c1,9,-6,3,91*,53*,94*,-5,
Cc1cccc(NC(=O)c2nc[nH]c2C(=O)Nc2ccccc2[N+](=O)[O-])c1,10,2,13,30*,51*,42*,30,
